Consider 14 compounds from ChEMBL document CHEMBL3632575, “Structure-Activity Relationships of the Peptide Kappa Opioid Receptor Antagonist Zyklophin” (J Med Chem, 2015).

A word on the Ki: it is the equilibrium dissociation constant of an inhibitor or competing ligand from its target. Low values mean tighter binding, high ones weaker binding.

Data set [1] addresses Kappa-type opioid receptor (Rattus norvegicus, UniProt P34975). Briefly: Displacement of [3H]diprenorphine from rat kappa-opioid receptor expressed in CHO cells after 90 mins by scintillation counter. The data set is classed as cell-based. The gist of the method: (§1)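 Membranes from CHO cells stably expressing cloned rat KOR or MOR were incubated in triplicate with test peptide at 0.1 nM–10 µM for 90 min at 22 °C in 50 mM Tris, pH 7.4. […] Nonspecific binding was set with 10 µM unlabeled Dyn A(1-13)NH2 (KOR) or DAMGO (MOR). Ki is the mean ± S.E.M. of at least three independent experiments.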
For orientation: Displacement assays read how much labelled ligand stays bound in the presence of the test substance.

Data set [2] concerns the target Kappa-type opioid receptor (Rattus norvegicus) (UniProt P34975). Briefly: Displacement of [3H]diprenorphine from rat kappa-opioid receptor expressed in CHO cells after 90 mins by scintillation counter relative to zyklophin. The format is cell-based.
The next data set concerns the target Mu-type opioid receptor (Rattus norvegicus, UniProt P33535). Briefly: Displacement of [3H]DAMGO from rat mu-opioid receptor expressed in CHO cells after 90 mins by scintillation counter. The format is cell-based. The gist of the method:
as §1

The next data set is filed under the species Rattus norvegicus. In words: Selectivity ratio, ratio of Ki for rat mu-opioid receptor to Ki for rat kappa-opioid receptor.
The nature of data set [3]: Retention time of the compound by RP-HPLC. The format is physicochemical. The gist of the method:
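Analytical RP-HPLC on a C18 column (5 µ, 300 Å, 4.6 × 50 mm). System 1: 5–50% acetonitrile in water, both with 0.1% TFA, over 45 min at 1 mL/min. System 2: 15–60% methanol/0.1% TFA over 45 min at 1.0 mL/min. System 3: 1–21% acetonitrile against aqueous 0.09 M TEAP, pH 2.5, over 40 min.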

In data set [4] the target is Kappa-type opioid receptor (Homo sapiens) (UniProt P41145). In words: Agonist activity at kappa-opioid receptor (unknown origin) at 10 uM after 90 mins by [35S]GTPgammaS binding assay. The data set is classed as functional. The gist of the method:
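KOR-containing membranes were incubated in duplicate with [35S]GTPγS (0.1–0.2 nM) and 10 µM peptide for 90 min at 22 °C in 50 mM HEPES, pH 7.4. Specific binding is total minus binding with 3 µM unlabeled GTPγS. Efficacy is expressed relative to the full agonist Dyn A(1-13)NH2, from at least two independent experiments.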

The target is the same in data set [5]. In words: Antagonist activity at kappa-opioid receptor (unknown origin) assessed as inhibition of DynA(1-13)-induced [35S]-GTPgammaS binding after 90 mins. The data set is classed as functional. The gist of the method:
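Antagonism was measured in a [35S]GTPγS (0.1–0.2 nM) binding assay on KOR membranes, run in duplicate for 90 min at 22 °C in 50 mM HEPES, pH 7.4, with Dyn A(1-13)NH2 as the stimulating agonist. Specific binding is total minus binding with 3 µM GTPγS. KB was derived by Schild analysis from shifts of the agonist concentration-response curve, averaged over 2–5 independent experiments, with 95% confidence intervals.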
For orientation: Binding of GTPγS marks nucleotide exchange on a G protein.

Molecules are shown by their SMILES. The source made the active and inactive calls. The rule behind the calls is not given here.

Sequence of Kappa-type opioid receptor (Homo sapiens) (P41145 whole entry): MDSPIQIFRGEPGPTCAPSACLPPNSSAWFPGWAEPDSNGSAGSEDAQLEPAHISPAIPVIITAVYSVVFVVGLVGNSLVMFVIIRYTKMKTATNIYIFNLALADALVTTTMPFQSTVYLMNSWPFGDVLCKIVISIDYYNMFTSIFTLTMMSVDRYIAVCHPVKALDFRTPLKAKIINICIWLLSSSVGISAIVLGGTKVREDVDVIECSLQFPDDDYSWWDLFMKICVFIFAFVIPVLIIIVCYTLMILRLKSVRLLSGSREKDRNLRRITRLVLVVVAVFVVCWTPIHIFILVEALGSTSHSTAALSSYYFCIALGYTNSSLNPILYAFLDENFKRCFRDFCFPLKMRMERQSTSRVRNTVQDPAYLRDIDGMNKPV
Sequence of Kappa-type opioid receptor (P34975 whole entry): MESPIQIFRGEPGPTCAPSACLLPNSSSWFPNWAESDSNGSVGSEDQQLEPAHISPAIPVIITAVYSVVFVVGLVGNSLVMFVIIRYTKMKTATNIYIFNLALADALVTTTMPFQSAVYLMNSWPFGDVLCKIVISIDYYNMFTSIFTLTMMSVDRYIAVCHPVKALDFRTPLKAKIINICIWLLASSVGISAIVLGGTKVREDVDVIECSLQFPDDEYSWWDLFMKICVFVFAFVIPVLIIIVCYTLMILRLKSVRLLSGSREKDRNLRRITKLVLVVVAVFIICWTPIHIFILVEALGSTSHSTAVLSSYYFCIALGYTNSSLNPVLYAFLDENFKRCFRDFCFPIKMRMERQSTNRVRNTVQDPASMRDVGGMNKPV
Sequence of Kappa-type opioid receptor (Rattus norvegicus) (P34975 whole entry): as above
Sequence of Mu-type opioid receptor (P33535 whole entry): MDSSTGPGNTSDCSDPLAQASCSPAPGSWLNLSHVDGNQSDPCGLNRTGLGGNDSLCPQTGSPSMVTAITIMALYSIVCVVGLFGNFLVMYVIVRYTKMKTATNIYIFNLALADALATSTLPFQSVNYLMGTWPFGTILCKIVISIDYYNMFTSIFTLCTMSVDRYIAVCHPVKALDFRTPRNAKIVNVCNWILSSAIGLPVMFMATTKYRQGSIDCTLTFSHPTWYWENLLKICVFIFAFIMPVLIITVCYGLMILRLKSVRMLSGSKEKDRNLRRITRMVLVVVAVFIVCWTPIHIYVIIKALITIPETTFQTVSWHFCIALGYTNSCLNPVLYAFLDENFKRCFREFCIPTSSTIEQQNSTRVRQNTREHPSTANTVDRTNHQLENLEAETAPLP

In the case of `CC[C@H](C)[C@H](NC(=O)[C@H](CCCNC(=N)N)NC(=O)[C@H](CCCNC(=N)N)NC(=O)[C@@H](CC(N)=O)NC(=O)[C@H](Cc1ccccc1)NC(=O)CNC(=O)CNC(=O)[C@H](Cc1ccc(O)cc1)NCc1ccccc1)C(=O)N[C@@H](CCCNC(=N)N)C(=O)N1CCC[C@H]1C(=O)N[C@@H](CCCCN)C(N)=O`, the Ki in data set [1] was 0.412 µM; at Mu-type opioid receptor, 2.44 µM. Further, in data set [2], the fold change (FC) turned out to be 0.23. Moreover, the Ratio Ki in the data set filed under Rattus norvegicus turned out to be 6.
Consider `N=C(N)NCCC[C@@H]1NC(=O)[C@H](CCCNC(=N)N)NC(=O)[C@H](NC(=O)[C@H](Cc2ccccc2)NC(=O)CNC(=O)CNC(=O)[C@@H](Cc2ccc(O)cc2)NCc2ccccc2)CC(=O)NC[C@@H](C(=O)N[C@@H](CCCNC(=N)N)C(=O)N2CCC[C@H]2C(=O)N[C@@H](CCCCN)C(N)=O)NC1=O`, for which, in data set [3], the Retention_time amounted to 17.3 min.
As to `N=C(N)NCCC[C@@H]1NC(=O)[C@H](CCCNC(=N)N)NC(=O)[C@H](NC(=O)[C@H](Cc2ccccc2)NC(=O)CNC(=O)CNC(=O)[C@H](Cc2ccc(O)cc2)NCCc2ccccc2)CC(=O)NC[C@@H](C(=O)N[C@@H](CCCNC(=N)N)C(=O)N2CCC[C@H]2C(=O)N[C@@H](CCCCN)C(N)=O)NC1=O`, in data set [4], the result was Active.
On the same count and under the same terms, in the case of `CN[C@@H](Cc1ccc(O)cc1)C(=O)NCC(=O)NCC(=O)N[C@@H](Cc1ccccc1)C(=O)N[C@@H]1CC(=O)NC[C@@H](C(=O)N[C@@H](CCCNC(=N)N)C(=O)N2CCC[C@H]2C(=O)N[C@@H](CCCCN)C(N)=O)NC(=O)[C@H](CCCNC(=N)N)NC(=O)[C@H](CCCNC(=N)N)NC1=O` it was “Active”; in that of `C[C@@H]1NC(=O)[C@H](NC(=O)[C@H](Cc2ccccc2)NC(=O)CNC(=O)CNC(=O)[C@H](Cc2ccc(O)cc2)NCc2ccccc2)CC(=O)NC[C@@H](C(=O)N[C@@H](CCCNC(=N)N)C(=O)N2CCC[C@H]2C(=O)N[C@@H](CCCCN)C(N)=O)NC(=O)[C@H](CCCNC(=N)N)NC1=O`, “inactive”.
In the case of `N=C(N)NCCC[C@@H]1NC(=O)[C@H](CCCNC(=N)N)NC(=O)[C@H](NC(=O)[C@H](Cc2ccccc2)NC(=O)CNC(=O)CNC(=O)[C@H](Cc2ccc(O)cc2)NCC2CC2)CC(=O)NC[C@@H](C(=O)N[C@@H](CCCNC(=N)N)C(=O)N2CCC[C@H]2C(=O)N[C@@H](CCCCN)C(N)=O)NC1=O`, the outcome in data set [4] was Active.
The same measure, in the same setting: the entry for `C=CCN[C@@H](Cc1ccc(O)cc1)C(=O)NCC(=O)NCC(=O)N[C@@H](Cc1ccccc1)C(=O)N[C@@H]1CC(=O)NC[C@@H](C(=O)N[C@@H](CCCNC(=N)N)C(=O)N2CCC[C@H]2C(=O)N[C@@H](CCCCN)C(N)=O)NC(=O)[C@H](CCCNC(=N)N)NC(=O)[C@H](CCCNC(=N)N)NC1=O` is “Active”.
Consider `C[C@H](NCc1ccccc1)C(=O)NCC(=O)NCC(=O)N[C@@H](Cc1ccccc1)C(=O)N[C@@H]1CC(=O)NC[C@@H](C(=O)N[C@@H](CCCNC(=N)N)C(=O)N2CCC[C@H]2C(=O)N[C@@H](CCCCN)C(N)=O)NC(=O)[C@H](CCCNC(=N)N)NC(=O)[C@H](CCCNC(=N)N)NC1=O`, for which, in data set [4], the outcome was inactive.
For the compound `C[C@H](NC(=O)[C@@H]1CNC(=O)C[C@@H](NC(=O)[C@H](Cc2ccccc2)NC(=O)CNC(=O)CNC(=O)[C@H](Cc2ccc(O)cc2)NCc2ccccc2)C(=O)N[C@@H](CCCNC(=N)N)C(=O)N[C@@H](CCCNC(=N)N)C(=O)N1)C(=O)N1CCC[C@H]1C(=O)N[C@@H](CCCCN)C(N)=O`, the outcome in data set [4] was inactive.
Still for that read-out and setting: the entry for `N=C(N)NCCC[C@@H]1NC(=O)[C@H](CCCNC(=N)N)NC(=O)[C@H](NC(=O)[C@H](Cc2ccccc2)NC(=O)CNC(=O)CNC(=O)[C@H](Cc2ccc(O)cc2)NC(=O)c2ccccc2)CC(=O)NC[C@@H](C(=O)N[C@@H](CCCNC(=N)N)C(=O)N2CCC[C@H]2C(=O)N[C@@H](CCCCN)C(N)=O)NC1=O` is “Active”.
With `C[C@@H]1NC(=O)[C@H](CCCNC(=N)N)NC(=O)[C@H](NC(=O)[C@H](Cc2ccccc2)NC(=O)CNC(=O)CNC(=O)[C@H](Cc2ccc(O)cc2)NCc2ccccc2)CC(=O)NCC(C(=O)N[C@@H](CCCNC(=N)N)C(=O)N2CCC[C@H]2C(=O)N[C@@H](CCCCN)C(N)=O)NC1=O` (some centres undefined), the outcome in data set [4] and in data set [5] was inactive.
`N=C(N)NCCC[C@@H]1NC(=O)[C@H](CCCNC(=N)N)NC(=O)[C@H](NC(=O)[C@H](Cc2ccccc2)NC(=O)CNC(=O)CNC(=O)[C@H](Cc2ccc(O)cc2)NCc2ccccc2)CC(=O)NCCC[C@@H](C(=O)N[C@@H](CCCNC(=N)N)C(=O)N2CCC[C@H]2C(=O)N[C@@H](CCCCN)C(N)=O)NC1=O`: in data set [4], the outcome was Active.
Turning to `C[C@H](NC(=O)CNC(=O)CNC(=O)[C@H](Cc1ccc(O)cc1)NCc1ccccc1)C(=O)N[C@@H]1CC(=O)NC[C@@H](C(=O)N[C@@H](CCCNC(=N)N)C(=O)N2CCC[C@H]2C(=O)N[C@@H](CCCCN)C(N)=O)NC(=O)[C@H](CCCNC(=N)N)NC(=O)[C@H](CCCNC(=N)N)NC1=O`, the outcome in data set [4] was inactive.
Consider `CC1NC(=O)C[C@@H](NC(=O)[C@H](Cc2ccccc2)NC(=O)CNC(=O)CNC(=O)[C@H](Cc2ccc(O)cc2)NCc2ccccc2)C(=O)N[C@@H](CCCNC(=N)N)C(=O)N[C@@H](CCCNC(=N)N)C(=O)NC1C(=O)N[C@@H](CCCNC(=N)N)C(=O)N1CCC[C@H]1C(=O)N[C@@H](CCCCN)C(N)=O` (some centres undefined), for which the Ratio Ki in the data set listed under Rattus norvegicus worked out at 8. In data set [4], the result was Active.
